Test results taken from PubChem BioAssay.
The source made the active and inactive calls.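 Rule for the calls, unless noted: active = viability loss from added drug above about 55%, and viability with drug at most 40%, in both replicates (limit read from the data, passing the limit was not always enough); inconclusive = both conditions met in only one replicate; inactive = neither replicate meets both conditions.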

What was measured:
[1] = Her2 expression decrease, cell viability multiplex – SKBR3 breast tumor cells, AlphaScreen, ATP viability, primary screen (AID 461;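 active = Her2 level under about 52% in both replicate screens, with viability over 70% of control, limit read from the data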;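 for Her2 level: lower value means less Her2 protein in the cells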;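 for viability: percent of carrier control wells set as 100% viability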); conditions: SKBR3 Her2 protein level, 18-24 h, measured here: SKBR3 viability, ATP luminescence, at 10 µM
[2] = target: Receptor tyrosine-protein kinase erbB-2 (Homo sapiens) (UniProt P04626); experiment: as above; conditions: 18-24 h, at 10 µM, stronger effect = lower value
Receptor tyrosine-protein kinase erbB-2 (Homo sapiens), sequence (P04626 whole entry, looked up): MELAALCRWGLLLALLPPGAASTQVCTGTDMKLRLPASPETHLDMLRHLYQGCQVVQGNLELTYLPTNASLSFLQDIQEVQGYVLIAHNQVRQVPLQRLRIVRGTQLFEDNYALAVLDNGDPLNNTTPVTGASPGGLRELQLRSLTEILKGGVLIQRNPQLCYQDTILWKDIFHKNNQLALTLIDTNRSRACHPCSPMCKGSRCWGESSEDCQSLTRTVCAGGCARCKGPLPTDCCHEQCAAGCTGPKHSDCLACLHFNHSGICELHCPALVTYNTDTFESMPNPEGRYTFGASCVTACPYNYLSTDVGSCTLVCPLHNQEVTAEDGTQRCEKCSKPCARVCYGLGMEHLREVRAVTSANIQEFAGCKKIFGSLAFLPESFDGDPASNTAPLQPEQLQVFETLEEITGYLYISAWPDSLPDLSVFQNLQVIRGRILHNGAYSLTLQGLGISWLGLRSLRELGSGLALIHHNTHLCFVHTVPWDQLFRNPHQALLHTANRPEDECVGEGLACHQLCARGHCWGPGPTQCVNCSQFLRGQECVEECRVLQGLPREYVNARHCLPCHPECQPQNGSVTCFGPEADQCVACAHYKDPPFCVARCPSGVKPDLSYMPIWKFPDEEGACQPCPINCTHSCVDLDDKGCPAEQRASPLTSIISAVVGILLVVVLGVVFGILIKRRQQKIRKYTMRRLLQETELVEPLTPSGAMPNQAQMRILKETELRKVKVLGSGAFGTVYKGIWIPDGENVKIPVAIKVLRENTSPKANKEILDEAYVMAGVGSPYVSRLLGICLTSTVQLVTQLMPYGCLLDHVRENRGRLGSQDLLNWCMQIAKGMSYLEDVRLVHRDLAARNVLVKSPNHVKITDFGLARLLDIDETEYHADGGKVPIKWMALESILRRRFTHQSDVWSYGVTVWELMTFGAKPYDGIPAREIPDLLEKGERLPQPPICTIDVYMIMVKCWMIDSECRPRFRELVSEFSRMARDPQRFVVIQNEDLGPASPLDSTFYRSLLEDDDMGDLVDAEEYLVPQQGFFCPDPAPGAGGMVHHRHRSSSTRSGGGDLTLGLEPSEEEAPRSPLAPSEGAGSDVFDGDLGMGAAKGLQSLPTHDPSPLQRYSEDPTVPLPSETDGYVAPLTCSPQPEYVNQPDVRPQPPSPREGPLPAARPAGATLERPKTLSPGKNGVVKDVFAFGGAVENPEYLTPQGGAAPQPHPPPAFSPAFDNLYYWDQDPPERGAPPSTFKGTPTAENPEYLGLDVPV

[3] = reduced viability of SK-BR-3 breast cancer cells – cell-based, 24 h, human, pilot screen (AID 572;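 active = viability at or below 10% of carrier control in both of two separate runs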;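 note: compound exposure lasted between 18 and 24 h rather than exactly 24 h; 100% = carrier-treated control wells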); conditions: SK-BR-3 viability, CellTiter-Glo luminescence, at 10 µM, stronger effect = lower value
[4] = HUVEC growth inhibition – cell-based, human, primary screen (AID 575;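 active = viability at or below 30% in both replicate assays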;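 note: 100% = median of untreated cell wells with 0.1% DMSO on each plate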); conditions: HUVEC proliferation, CellTiter-Glo luminescence, 72 h; at 10 µM; stronger effect = lower value
In short: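 Test system: primary human umbilical vein endothelial cells. Quantity: 1250 cells/well. Compound: single 10 µM dose, 0.1% DMSO, from 5x medium stock. Timing: 72 h treatment at 37 °C. Detection: ATP-based CellTiter-Glo luminescent read. Benchmarks: vehicle and MePR control wells. Format: 384-well plates coated with collagen.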

[5] = H69AR cell proliferation blockers – human, duplicate replicates, primary screen (AID 580;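 active = viability at or under a set limit in both replicates, limit being median viability minus 3 SD, cut at about 48% in these data, passing the limit was not always enough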;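 note: 100% = mean luminescence of untreated wells and 0% = no signal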); conditions: H69AR lung tumor cells viability, ATP luminescence, 72 h; at 10 µM; stronger effect = lower value
[6] = MRP1 drug-resistance reversers in H69AR cells – cell-based, doxorubicin co-treatment, pilot screen (AID 601); conditions: CellTiter-Glo, 72 h, at 10 µM; for differential viability (reversal): stronger effect = higher value
[7] = yeast transport mutant growth inhibition pilot in 384-well plates, post-Golgi transport modulator project (AID 636; in the data active = inhibition above about 31%); conditions: absorbance 615 nm, about 18 h, stronger effect = higher value
[8] = growth suppression of yeast trafficking mutant, preliminary HTS, modulators of trafficking downstream of Golgi apparatus project, 1536-format plate, OD 615 nm (AID 637; in the data active = inhibition above about 30%); conditions: yeast transport mutant growth, absorbance 615 nm, 18 h; stronger effect = higher value
[9] = H69AR cells + 2 uM doxorubicin, measured here: viability with 2 uM doxorubicin, stronger effect = lower value
[10] = H69AR cells, compound alone cytotoxicity

| SMILES | viability [1] | Her2 level [2] | viability [3] | viability [4] | viability [5] | differential viability (reversal) ([6]; H69AR cells + 2 uM doxorubicin) | viability [6, 9] | viability [6, 10] | inhibition [7] | inhibition [8] |
| --- | --- | --- | --- | --- | --- | --- | --- | --- | --- | --- |
| CC(C)Oc1ccc(N2CC(C(=O)Nc3ccccc3F)CC2=O)cc1 (stereo not given) | 101% | 122% (inactive) | 101% (inactive) | 92.6% (inactive) | 97.6% (inactive) | 8.51% (inactive) | 89.1% | 97.6% | -1.17% (inactive) | -10.3% (inactive) |
| Cc1nnc2n(Cc3ccccc3)c(=O)c3c4c(sc3n12)COC(C(C)C)C4 (stereo not given) | 124% | 69% (inactive) | 124% (inactive) | 82.5% (inactive) | 76.2% (inactive) | 17% (inactive) | 59.2% | 76.2% | -7.6% (inactive) | 11.9% (inactive) |
| O=C(O)C1CC(=O)N(c2ccc(Br)cc2)C1 (stereo not given) | 81.5% | 122% (inactive) | 81.5% (inactive) | 94.6% (inactive) | 93.8% (inactive) | 4.02% (inactive) | 89.8% | 93.8% | -6.05% (inactive) | -4.1% (inactive) |
| O=C1NC(c2cccs2)Nc2ccccc21 (stereo not given) | 107% | 86.5% (inactive) | 107% (inactive) | 111% (inactive) | 86.7% (inactive) | -4.77% (inactive) | 91.4% | 86.7% | -8.03% (inactive) | -9.52% (inactive) |
| O=C(OCc1nnc(-c2ccccc2)o1)C1=COCCO1 | 100% | 94% (inactive) | 100% (inactive) | 101% (inactive) | 92.1% (inactive) | -0.965% (inactive) | 93% | 92.1% | -8.67% (inactive) | -1.97% (inactive) |
| COc1ccc(C(=O)NCCn2ccc3ccccc32)cc1 | 126% | 97% (inactive) | 126% (inactive) | 111% (inactive) | 92.5% (inactive) | 8.59% (inactive) | 84% | 92.5% | -5.6% (inactive) | 0.16% (inactive) |
| Cc1ccc(-n2c(=O)c3sccc3n(CC(=O)NCc3ccco3)c2=O)cc1 | 107% | 102% (inactive) | 107% (inactive) | 96.5% (inactive) | 99% (inactive) | 7.63% (inactive) | 91.4% | 99% | -5.53% (inactive) | -2.91% (inactive) |
| CCc1ccc(C2CC(c3ccccc3)n3ncnc3N2)cc1 (stereo not given) | 80% | 86% (inactive) | 80% (inactive) | 83.1% (inactive) | 88.1% (inactive) | 3.85% (inactive) | 84.3% | 88.1% | 3.59% (inactive) | 0.67% (inactive) |
| CCCCC(c1nnnn1CS(=O)(=O)c1ccc(C)cc1)N1CCN(c2ccccc2)CC1 (stereo not given) | 102% | 88% (inactive) | 102% (inactive) | 69.5% (inactive) | 90.6% (inactive) | -0.75% (inactive) | 91.3% | 90.6% | -3.29% (inactive) | -1.27% (inactive) |
| CCc1nc(N)c(C#N)c(-c2ccncc2)c1C | 102% | 95% (inactive) | 102% (inactive) | 89.2% (inactive) | 102% (inactive) | 21.1% (inactive) | 80.6% | 102% | -4.27% (inactive) | -0.82% (inactive) |
| CN(C1CCS(=O)(=O)C1)S(=O)C12CC3CC(CC(C3)C1)C2 (stereo not given) | 83% | 95.5% (inactive) | 83% (inactive) | 92.8% (inactive) | 99.9% (inactive) | 3.66% (inactive) | 96.3% | 99.9% | -5.75% (inactive) | -5.08% (inactive) |
| COc1ccc(-c2nnc3ccc(SC(C(C)=O)C(C)=O)nn23)cc1OC | 90% | 86.5% (inactive) | 90% (inactive) | 87.8% (inactive) | 82.9% (inactive) | 4.92% (inactive) | 78% | 82.9% | -6.62% (inactive) | 6.17% (inactive) |
| CC(=O)Oc1ccc(-c2ccc(C(=O)O)cc2)cc1 | 87% | 110% (inactive) | 87% (inactive) | 94.5% (inactive) | 107% (inactive) | 18.3% (inactive) | 88.8% | 107% | -0.64% (inactive) | -7.83% (inactive) |
| COC(=O)c1ccc(Cl)c(NC(C)=O)c1 | 108% | 99.5% (inactive) | 108% (inactive) | 70.9% (inactive) | 97.2% (inactive) | 7.73% (inactive) | 89.5% | 97.2% | -1.17% (inactive) | -0.33% (inactive) |
| CCS(=O)(=O)N1CCCC(c2nc(-c3cccc(OC)c3)no2)C1 (stereo not given) | 100% | 110% (inactive) | 100% (inactive) | 96.7% (inactive) | 92.7% (inactive) | 0.525% (inactive) | 92.2% | 92.7% | -3.84% (inactive) | -2.7% (inactive) |
| CCCCP(=O)(CCCC)Cc1ccccc1O | 99.5% | 104% (inactive) | 99.5% (inactive) | 103% (inactive) | 97.1% (inactive) | 7.29% (inactive) | 89.8% | 97.1% | -5.32% (inactive) | -6.07% (inactive) |

| SMILES | viability [1] | Her2 level [2] | viability [3] | viability [4] | viability [5] | differential viability (reversal) ([6]; H69AR cells + 2 uM doxorubicin) | viability [6, 9] | viability [6, 10] | inhibition [7] | inhibition [8] |
| --- | --- | --- | --- | --- | --- | --- | --- | --- | --- | --- |
| CCn1nnc(NC(=O)c2ccc(-c3ccc(Cl)cc3)o2)n1 | 87.5% | 122% (inactive) | 87.5% (inactive) | 90% (inactive) | 91.2% (inactive) | 3.21% (inactive) | 88% | 91.2% | -6.62% (inactive) | -0.66% (inactive) |
| Cc1ccc(S(=O)(=O)NCC2CCC(C(=O)NCCCN3CCOCC3)CC2)cc1 (stereo not given) | 89.5% | 93% (inactive) | 89.5% (inactive) | 92.7% (inactive) | 88.6% (inactive) | -8.07% (inactive) | 96.6% | 88.6% | -0.53% (inactive) | 24.9% (inactive) |
| CCOC(=O)C1CCCN(C/C(O)=C(\C#N)c2nc(-c3ccc(Cl)cc3)cs2)C1 (stereo not given) | 78.5% | 101% (inactive) | 78.5% (inactive) | 71.8% (inactive) | 84.1% (inactive) | -7.97% (inactive) | 92.1% | 84.1% | -6.16% (inactive) | -3.17% (inactive) |
| O=C(NCC1CCCO1)C1CCN(c2ccc(S(=O)(=O)N3CCCC3)cc2)CC1 (stereo not given) | 115% | 112% (inactive) | 115% (inactive) | 99.2% (inactive) | 80% (inactive) | -6.02% (inactive) | 86% | 80% | -5.45% (inactive) | -1.5% (inactive) |
| CCNc1nc(N2CCOCC2)nc(N(c2ccccc2)c2ccccc2)n1 | 80.5% | 97% (inactive) | 80.5% (inactive) | 62.2% (inactive) | 84.2% (inactive) | 4.78% (inactive) | 79.4% | 84.2% | -3.55% (inactive) | -10% (inactive) |
| O=C(CCCc1cccs1)Nc1nc2c(s1)CCCC2 | 86.5% | 74% (inactive) | 86.5% (inactive) | 55.3% (inactive) | 84.5% (inactive) | 2.73% (inactive) | 81.7% | 84.5% | -9.19% (inactive) | 0.82% (inactive) |
| COc1cccc(NC(=O)CN2CCN(c3ccccc3F)CC2)c1 | 90% | 88.5% (inactive) | 90% (inactive) | 107% (inactive) | 94.9% (inactive) | 1.8% (inactive) | 93.1% | 94.9% | -4.4% (inactive) | 35.6% (active) |
| CC(C)NC(=O)CSc1nnc(-c2ccc(C(C)(C)C)cc2)n1C | 95% | 82% (inactive) | 95% (inactive) | 71.5% (inactive) | 103% (inactive) | 11.6% (inactive) | 91.4% | 103% | -2.24% (inactive) | -3.65% (inactive) |
| O=C(NCCN1CCOCC1)C1CC(=O)N(c2ccc(F)c(Cl)c2)C1 (stereo not given) | 124% | 111% (inactive) | 124% (inactive) | 100% (inactive) | 98.2% (inactive) | 3.27% (inactive) | 94.9% | 98.2% | -1.18% (inactive) | -4.03% (inactive) |
| O=C(Nc1ccc(Cc2ccc(NC(=O)N3CCOCC3)cc2)cc1)N1CCOCC1 | 97% | 94% (inactive) | 97% (inactive) | 90.1% (inactive) | 98.5% (inactive) | 15.7% (inactive) | 82.8% | 98.5% | -4.87% (inactive) | -1.17% (inactive) |
| O=S(=O)(NCCc1ccccn1)c1cccs1 | 99% | 93% (inactive) | 99% (inactive) | 97.4% (inactive) | 101% (inactive) | 2.29% (inactive) | 98.3% | 101% | -7.07% (inactive) | 4.1% (inactive) |
| COC(=O)c1cnc2c(C(F)(F)F)cccc2c1OC | 104% | 106% (inactive) | 104% (inactive) | 97.6% (inactive) | 98.4% (inactive) | 11.6% (inactive) | 86.8% | 98.4% | -5.33% (inactive) | -1.31% (inactive) |
| CCCCn1c(SCC(=O)c2ccc3c(c2)OCCO3)nnc1-c1ccco1 | 94.5% | 104% (inactive) | 94.5% (inactive) | 81.8% (inactive) | 95% (inactive) | 1.53% (inactive) | 93.4% | 95% | 1.73% (inactive) | 16.1% (inactive) |
| CCNC(=O)N1c2ccc(OCC)cc2C(C)=CC1(C)C | 95.5% | 99.5% (inactive) | 95.5% (inactive) | 106% (inactive) | 89.3% (inactive) | -1.44% (inactive) | 90.8% | 89.3% | -7.76% (inactive) | -1.15% (inactive) |
| COc1ccc(C2C(=O)N(C3CCCCC3)CC(=O)N2Cc2ccco2)cc1 (stereo not given) | 110% | 91.5% (inactive) | 110% (inactive) | 95.9% (inactive) | 97.7% (inactive) | 18.2% (inactive) | 79.5% | 97.7% | -6.67% (inactive) | 1.45% (inactive) |
| COc1ccccc1OC(=O)c1ccc2nsnc2c1 | 110% | 89% (inactive) | 110% (inactive) | 91.8% (inactive) | 100% (inactive) | 11.6% (inactive) | 88.4% | 100% | -8.16% (inactive) | -6.55% (inactive) |
